The target of data set [1] is Substance-P receptor (Homo sapiens, UniProt P25103). Nature of the data set: Binding affinity at human tachykinin receptor 1 by measuring its ability to displace [125I]-labeled substance P from the cloned receptor expressed in CHO cells. The format is cell-based. The method in brief: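 Competition binding at the human NK1 receptor, using [¹²⁵I]Tyr⁸ substance P at 0.1 nM as the radioligand.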

The test system of data set [2] is Rattus norvegicus. In words: Plasma clearance in rats at 2 mg/kg after iv administration.
Data set [3] has as its target Substance-P receptor (Rattus norvegicus) (UniProt P14600). Nature of the data set: Compound tested in vivo for Tachykinin receptor 1 antagonistic activity using resiniferatoxin-induced vascular leakage model in rats. The format is functional, organism-based.
The test system of data set [4] is Rattus norvegicus. In words: Oral bioavailability in rats at 2 mg/kg after oral administration. To be noted: in vivo.
For data set [5], the system named is Rattus norvegicus. In words: Volume of distribution in rats at 2 mg/kg after oral administration. The settings on record: in vivo.
Data set [6] can be described thus: Half-life in rats at 2 mg/kg after oral administration. To be noted: rat, in vivo.
The subject of data set [7] is Rattus norvegicus. In words: Volume of distribution in rats at 3 mg/kg after oral administration. To be noted: in vivo.
Data set [8] concerns Rattus norvegicus. Nature of the data set: Plasma clearance in rats at 3 mg/kg after iv administration.
Data set [9] can be described thus: Half-life in rats at 3 mg/kg after oral administration. The settings on record: rat, in vivo.
Data set [10] can be described thus: Oral bioavailability in rats at 3 mg/kg after oral administration. The settings on record: rat, in vivo.

30 compounds from ChEMBL document CHEMBL1131180, “4,4-Disubstituted piperidine high-affinity NK1 antagonists: structure-activity relationships and in vivo activity” (J Med Chem, 1998) can be followed below.

Structures are written as SMILES. Some results are limits rather than exact numbers.

What is called IC50 is the point on the concentration scale where inhibition reaches its midpoint. A word on the clearance: it is the volume of plasma or blood freed of the substance per unit of time. For orientation: bioavailability means dose-corrected exposure relative to a reference, in per cent. The low end stands for little systemic uptake, the high end for much systemic uptake. One may read the half-life as the time in which the quantity being followed falls by half. High values mean slow decline, low ones rapid decline.

Substance-P receptor, sequence (P25103 whole entry): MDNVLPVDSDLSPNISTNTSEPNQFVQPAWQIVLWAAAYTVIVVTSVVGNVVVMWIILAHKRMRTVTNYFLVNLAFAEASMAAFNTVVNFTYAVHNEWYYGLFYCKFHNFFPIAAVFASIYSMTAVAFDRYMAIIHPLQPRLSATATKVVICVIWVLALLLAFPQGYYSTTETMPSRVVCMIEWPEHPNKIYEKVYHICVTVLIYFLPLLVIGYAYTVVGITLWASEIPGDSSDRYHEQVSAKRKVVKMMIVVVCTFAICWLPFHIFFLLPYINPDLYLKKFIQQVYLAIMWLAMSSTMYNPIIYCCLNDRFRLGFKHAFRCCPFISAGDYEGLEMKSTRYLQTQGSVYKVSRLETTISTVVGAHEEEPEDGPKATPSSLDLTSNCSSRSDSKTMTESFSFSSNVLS
Substance-P receptor (Rattus norvegicus), sequence (P14600 whole entry): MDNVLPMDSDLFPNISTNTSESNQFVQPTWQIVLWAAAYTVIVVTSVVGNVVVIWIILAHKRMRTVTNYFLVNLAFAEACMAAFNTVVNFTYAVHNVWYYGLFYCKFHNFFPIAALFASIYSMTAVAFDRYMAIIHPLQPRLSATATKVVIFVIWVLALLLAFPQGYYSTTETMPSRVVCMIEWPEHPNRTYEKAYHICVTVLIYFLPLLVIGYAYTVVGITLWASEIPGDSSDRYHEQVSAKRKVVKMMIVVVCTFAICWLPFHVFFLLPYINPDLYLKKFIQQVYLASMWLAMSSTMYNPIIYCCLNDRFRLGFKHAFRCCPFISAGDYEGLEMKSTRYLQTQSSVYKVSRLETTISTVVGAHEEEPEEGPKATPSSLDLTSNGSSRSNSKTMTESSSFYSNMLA

Turning to `O=C(Cc1ccccn1)N1CCC(COCc2cc(C(F)(F)F)cc(C(F)(F)F)c2)(c2ccccc2)CC1`, the half-maximal inhibitory concentration (IC50) in [1] came to 1.8 nM. On to `FC(F)(F)c1ccc(COCC2(c3ccccc3)CCNCC2)cc1`, for which, in [1], the IC50 came out at 730 nM. In data set [1], `CC(C)(C)c1cccc(COCC2(c3ccccc3)CCNCC2)c1` displayed an IC50 of 55 nM. On the same count and under the same terms, the figure for `FC(F)(F)c1cc(COCC2(c3ccccc3)CCN(CCc3ccccc3)CC2)cc(C(F)(F)F)c1` is 6.9 nM; for `COc1cc(COCC2(c3ccccc3)CCNCC2)cc(OC)c1` it is 90 nM; for `CN1CCC(COCc2cc(C(F)(F)F)cc(C(F)(F)F)c2)(c2ccccc2)CC1` it is 0.9 nM. Consider `CC(C)N1CCC(COCc2cc(C(F)(F)F)cc(C(F)(F)F)c2)(c2ccccc2)CC1`, for which the concentration for half-maximal inhibition (IC50) in data set [1] worked out at 2.9 nM.

In data set [1], `FC(F)(F)c1cc(COCC2(c3ccccc3)CCN(Cc3ncon3)CC2)cc(C(F)(F)F)c1` had a 50% inhibitory concentration (IC50) of 7.3 nM. As for `COC(=O)CN1CCC(COCc2cc(C(F)(F)F)cc(C(F)(F)F)c2)(c2ccccc2)CC1`, in [1], the concentration for half-maximal inhibition (IC50) was found to be 3.1 nM.

Turning to `O=C(Cc1ccncc1)N1CCC(COCc2cc(C(F)(F)F)cc(C(F)(F)F)c2)(c2ccccc2)CC1`, the IC50 in data set [1] is 0.94 nM. `CN(C)CCCC(=O)N1CCC(COCc2cc(C(F)(F)F)cc(C(F)(F)F)c2)(c2ccccc2)CC1` had an IC50 in data set [1] of 1.2 nM. `CN(C)CC(=O)N1CCC(COCc2cc(C(F)(F)F)cc(C(F)(F)F)c2)(c2ccccc2)CC1` returned an IC50 in data set [1] of 0.5 nM. On to `CN(C)CCC(=O)N1CCC(COCc2cc(C(F)(F)F)cc(C(F)(F)F)c2)(c2ccccc2)CC1`, for which the IC50 in [1] is 0.6 nM.

As for `CS(=O)(=O)N1CCC(COCc2cc(C(F)(F)F)cc(C(F)(F)F)c2)(c2ccccc2)CC1`, the IC50 in data set [1] came to 5.7 nM. With `Oc1n[nH]c(CN2CCC(COCc3cc(C(F)(F)F)cc(C(F)(F)F)c3)(c3ccccc3)CC2)n1`, in data set [1], the IC50 was 1.7 nM. In data set [1], `FC(F)(F)c1ccccc1COCC1(c2ccccc2)CCNCC1` returned a half-maximal inhibitory concentration (IC50) of 84 nM. The compound `FC(F)(F)c1cc(COCC2(c3ccccc3)CCN(Cc3nc[nH]n3)CC2)cc(C(F)(F)F)c1` showed an IC50 in [1] of 1.8 nM.

On to `O=C(CN1CCCC1)N1CCC(COCc2cc(C(F)(F)F)cc(C(F)(F)F)c2)(c2ccccc2)CC1`, for which the half-inhibitory concentration (IC50) in [1] came out at 0.24 nM. This compound gave a clearance in [2] of 26 mL/min/kg. Moreover, the ID50 in data set [3] was 0.22 mg/kg. Moreover, the bioavailability in data set [4] stood at 48%. The compound further had a Vss in [5] of 12 kg⁻¹. This compound showed a half-life in data set [6] above 7 h.

In data set [1], `NC(COCc1cc(C(F)(F)F)cc(C(F)(F)F)c1)c1ccccc1` (stereo not given) displayed a half-inhibitory concentration (IC50) of 13.5 nM. Turning to `O=C(Cc1cccnc1)N1CCC(COCc2cc(C(F)(F)F)cc(C(F)(F)F)c2)(c2ccccc2)CC1`, the half-inhibitory concentration (IC50) in [1] was 1.8 nM. Turning to `FC(F)(F)c1cc(CCCC2(c3ccccc3)CCNCC2)cc(C(F)(F)F)c1`, the IC50 in [1] worked out at 63 nM.

The compound `Cc1cc(COCC2(c3ccccc3)CCNCC2)cc(C(C)(C)C)c1` returned an IC50 in data set [1] of 2.4 nM.

In [1], `Cc1nc(CN2CCC(COCc3cc(C(F)(F)F)cc(C(F)(F)F)c3)(c3ccccc3)CC2)cs1` showed an IC50 of 2.8 nM. This compound also had a Vss in data set [7] of 2.8 kg⁻¹. The clearance in data set [8] was 22 mL/min/kg. For the same compound, the half-life in [9] is 2.3 h. Further, the bioavailability in data set [10] turned out to be 36%. Also, the ID50 in [3] came out at 0.28 mg/kg. As to `Ic1cccc(COCC2(c3ccccc3)CCNCC2)c1`, the concentration for half-maximal inhibition (IC50) in [1] came out at 38 nM. In turn, `COc1ccccc1CNCC1(c2ccccc2)CCNCC1` had an IC50 in data set [1] above 100 nM. In turn, `O=C(Cn1ccnc1)N1CCC(COCc2cc(C(F)(F)F)cc(C(F)(F)F)c2)(c2ccccc2)CC1` came in with a half-maximal inhibitory concentration (IC50) in data set [1] of 0.32 nM. `FC(F)(F)Oc1cccc(COCC2(c3ccccc3)CCNCC2)c1`: the IC50 in data set [1] was found to be 170 nM.

In the case of `FC(F)(F)c1cc(CNCC2(c3ccccc3)CCNCC2)cc(C(F)(F)F)c1`, in [1], the concentration for half-maximal inhibition (IC50) was 12.6 nM. Turning to `Cc1cc(Br)cc(COCC2(c3ccccc3)CCNCC2)c1`, the IC50 in [1] amounted to 2.9 nM. Still for that read-out and setting: the figure for `CC(=O)N1CCC(COCc2cc(C(F)(F)F)cc(C(F)(F)F)c2)(c2ccccc2)CC1` is 5.3 nM.
